Screening results: PubChem, several laboratories
Only some compounds are listed: those with a hit (about 4.5% of all), similar ones and a draw of the others.
M18AAP inhibitor: blocks P. falciparum M18 aspartyl aminopeptidase. inhibition, % at 7.35 µM. hit rate 1.2% among 290,000. recombinant PfM18AAP, H-Glu-NHMec fluorogenic cleavage. AID 1822;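 active = inhibition above the campaign mean inhibition over all tested compounds plus 3 SD, cut at about 28% in these data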;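 also: 0% = plate median of test compound wells and 100% = 2 mM ZnCl2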
CHOP inhibitor: blocks CHOP induction under ER stress | CHO-K1 CHOP-promoter luciferase, tunicamycin-induced, 15-18 h | inhibition, % at 10 µM | hit rate 3.8% among 220,000 | AID 2732;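 active = compounds that reduced the stress-induced luciferase reporter signal by more than about 70% of percent inhibition, limit read from the data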;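 also: 0% = tunicamycin plus vehicle and 100% = wells without tunicamycin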
XBP1 UPR activ: activators of adaptive arm of unfolded protein response (XBP1); AID 463104; CHO-XBP1 luciferase reporter, IRE1-XBP1 UPR activation, luminescence; percent of tunicamycin response, DMSO as zero; hit rate 0.33% among 330,000; activation, % at 20 µM;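 active = versus positive control, 20 µM dose yields 30% or more activation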;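 also: 100% = tunicamycin at 10 µg/mL and 0% = DMSO only wells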
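Assay system: IRE1-XBP1 luciferase reporter CHO line. Input: 1000 cells/well. Buffer or medium: F12 with 10% serum. Doses: 20 µM, 1% DMSO. Times: overnight seeding at 37 °C, 6 h compound treatment at 37 °C. Technique: Steady-Glo luciferase glow luminescence, 10 min after reagent addition.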
p97 ATPase inh: inhibitors of human p97 ATPase; P55072; AID 1481; hit rate 0.42% among 220,000; recombinant p97 ATPase, Kinase-Glo ATP luminescence, 3 h; inhibition, % at 8 µM; in the data active = inhibition above about 15%;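 also: 0% = DMSO vehicle and 100% = wells lacking enzyme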
Target sequence (P55072 whole entry, looked up): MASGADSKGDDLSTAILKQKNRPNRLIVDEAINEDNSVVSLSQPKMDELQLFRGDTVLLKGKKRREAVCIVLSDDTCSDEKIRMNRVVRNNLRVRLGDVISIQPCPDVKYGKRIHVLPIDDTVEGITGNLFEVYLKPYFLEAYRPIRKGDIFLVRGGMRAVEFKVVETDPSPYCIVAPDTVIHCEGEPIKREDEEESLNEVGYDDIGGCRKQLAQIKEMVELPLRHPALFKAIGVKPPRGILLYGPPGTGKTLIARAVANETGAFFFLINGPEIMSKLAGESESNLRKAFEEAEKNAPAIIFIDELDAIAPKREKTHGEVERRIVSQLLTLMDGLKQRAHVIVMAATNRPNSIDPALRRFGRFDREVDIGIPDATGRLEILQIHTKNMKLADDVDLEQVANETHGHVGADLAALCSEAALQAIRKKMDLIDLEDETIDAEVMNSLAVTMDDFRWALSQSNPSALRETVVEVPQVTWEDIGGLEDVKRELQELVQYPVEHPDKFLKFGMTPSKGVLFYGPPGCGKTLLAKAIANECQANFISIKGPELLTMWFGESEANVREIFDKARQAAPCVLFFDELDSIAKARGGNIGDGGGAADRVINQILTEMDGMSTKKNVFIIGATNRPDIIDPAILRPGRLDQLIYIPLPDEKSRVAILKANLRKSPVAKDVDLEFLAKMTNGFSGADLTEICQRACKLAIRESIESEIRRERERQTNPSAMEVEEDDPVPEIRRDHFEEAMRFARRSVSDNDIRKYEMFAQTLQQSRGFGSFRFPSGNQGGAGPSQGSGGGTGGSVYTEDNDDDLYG
NS3 helicase inh: blocks Hepatitis C virus NS3 helicase unwinding; AID 1800; NS3 helicase DNA unwinding, Cy5 molecular beacon fluorescence; hit rate 0.56% among 290,000; inhibition, % at 10.9 µM;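 active = inhibition above the mean of all tested compounds plus 3 SD, set per campaign, cut at about 35% in these data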;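 also: 0% = DMSO wells and 100% = thioflavine S control wells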
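Assay system: hepatitis C virus NS3 helicase domain fragment enzyme. Also added: annealed dual-labelled DNA beacon duplex, ATP-started. Timing: 1 h reaction at 25 °C, ATP-initiated. Technique: Cy5 fluorescence at 0 and 60 min, beacon hairpin quenching. Evaluation: % inhibition of unwinding. Replication: one well per compound.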
UPR CHOP act: apoptotic UPR (CHOP) activation | AID 449763 | CHO-CHOP luciferase reporter, luminescence; percent of tunicamycin response over DMSO baseline | activation, % at 10 µM | hit rate 0.34% among 330,000;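 active = at 10 µM dose, activation of 40% or more, normalized to positive control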;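 also: 100% = tunicamycin at 10 µg/mL and 0% = DMSO alone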
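Evaluation: % reporter activation, DMSO baseline versus tunicamycin full activation; System: CHO-CHOP luciferase reporter cell line; Input: 500 cells/well; Incubation: 6 h compound treatment, 37 °C; Measured by: Steady-Glo luciferase luminescence; Dosing: one dose, 10 µM in 0.5% DMSO; Buffer or medium: F12 medium, 10% FBS; Benchmarks: positive tunicamycin 10 µg/mL, negative DMSO alone.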
CHOP confirm: confirmation of CHOP induction inhibitors. AID 504437. CHO-CHOP promoter luciferase reporter, tunicamycin-induced, luminescence. shares compounds with CHOP inhibitor. inhibition, % at 10 µM. hit rate 45% among 2,100;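 active = mean of three repeat readings of reporter signal inhibition above a set limit, cut at about 70% in these data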;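 also: 0% = tunicamycin plus vehicle and 100% = wells lacking tunicamycin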
* marks the source's active call; other numbers are inactive results; . = no result given.

SMILES | M18AAP inhibitor | CHOP inhibitor | XBP1 UPR activ | p97 ATPase inh | NS3 helicase inh | UPR CHOP act | CHOP confirm
Cc1ccc(S(=O)(=O)/N=C2/C=C(Sc3ncn[nH]3)C(=O)c3ccccc32)cc1 | 51* | 108* | . | 23* | 2 | . | 108*
O=C(Cn1c(COc2ccccc2)nc2ccccc21)Nc1cc(Cl)cc(Cl)c1 | -8 | 109* | 18 | 3 | 1 | 6 | 32
CC1=NN(c2ccccc2)C(=O)/C1=C/c1cn(C)c2ccccc12 | -11 | -10 | -1 | -5 | 0 | 1 | .
Cc1ccc(-c2nc(P(=O)(c3ccccc3)c3ccccc3)c(N3CCOCC3)o2)cc1 | 6 | 8 | 4 | -5 | -5 | -1 | .
CC(C(Sc1ccccc1N)c1ccccc1)[N+](=O)[O-] (centres undefined) | 31* | 106* | -3 | 3 | 4 | 29 | 18
NC(=O)CC(NC(=O)Cc1cccc2ccccc12)c1ccc(N2CCc3ccccc3C2)c([N+](=O)[O-])c1 (centres undefined) | . | 5 | -6 | . | . | -2 | .
Cc1cccc2cc3c(N)c(C#N)sc3nc12 | -46 | 99* | 1 | -1 | 12 | 0 | 70*
Cc1cc(NC(=O)CSc2nc3cc4c(cc3c(=O)n2CCc2ccccc2)OCO4)no1 | -4 | 99* | 4 | -1 | 4 | 4 | 101*
Cc1ccc(NC(=O)CC(=O)c2ccccc2)cc1C | -5 | . | 9 | . | -1 | 7 | .
Cc1cccc(NCC(=O)N/N=C\c2cccc(Oc3ccccc3)c2)c1 | -1 | 104* | 0 | 2 | -10 | -1 | 81*
CCn1c(=O)c(C(=O)NNS(=O)(=O)c2ccc(Br)cc2)c(O)c2ccccc21 | 5 | 105* | 0 | 7 | 12 | 0 | 68
Cc1n[nH]c(=S)n(/N=C/c2cccs2)c1=O | 10 | 7 | -2 | 4 | -4 | 1 | .
O=C(NCCc1nc(-c2ccccc2)no1)c1ccco1 | . | . | 1 | . | . | 0 | .
Cc1cccc(N2CCN(C3=NC(=O)/C(=C\c4cn[nH]c4-c4ccccc4)S3)CC2)c1 | -7 | 102* | 4 | 13 | 16 | 6 | 57
O=C1c2cccc3c([N+](=O)[O-])ccc(c23)C(=O)N1c1nccs1 | -3 | 110* | -6 | 10 | -4 | -9 | 38
O=S(=O)(Nc1ccc(-c2csc(-c3ccccc3)n2)cc1)c1ccccc1 | -2 | 100* | 2 | 3 | -8 | 1 | 24
O=C(Nc1cccc(O)c1)C(Cc1ccccc1)N1C(=O)c2cccc3cccc(c23)C1=O (centres undefined) | -4 | 109* | 4 | 8 | 15 | -2 | 25
COC(=O)c1ccccc1NC1=C/C(=N\S(=O)(=O)c2cccs2)c2ccccc2C1=O | 18 | 107* | -3 | 5 | 17 | 2 | 109*
CC1=CC(=NOC(=O)/C=C/c2ccccc2)C=C(C)C1=O | 6 | 21 | 1 | -1 | 4 | 1 | .
CCOC(=O)c1c(C)nc2sc3c(=O)[nH]cnc3c2c1-c1ccc(OC)cc1 | -14 | -32 | 2 | 1 | 18 | 0 | .
CSCC[C@H](N)C(=O)NCC1CCC(C(=O)Nc2ccc3c(c2)OCO3)CC1 (some centres undefined) | -3 | . | 1 | . | -7 | 1 | .
Cc1cccc2c1cnn2C(=O)CCC(=O)NCc1ccc(F)cc1 | 2 | . | -3 | . | -4 | 0 | .
COc1ccc(Cn2c(C(F)(F)F)ccc(C(N)=O)c2=O)cc1 | 8 | 27 | 9 | 1 | -3 | 1 | .
O=C(Nc1cccc(S(=O)(=O)N2CCOCC2)c1)c1cn(-c2ccccc2)nc1-c1ccccc1 | -5 | 15 | 0 | -2 | 15 | -2 | .
COc1cccc(C(=O)N2CCN(C(=O)c3cccc4ccccc34)CC2)c1OC | -14 | 21 | 0 | -1 | -2 | 2 | .
SMILES | M18AAP inhibitor | CHOP inhibitor | XBP1 UPR activ | p97 ATPase inh | NS3 helicase inh | UPR CHOP act | CHOP confirm
CCCCNS(=O)(=O)c1ccc2nc(-c3cccnc3)cc(C(=O)NC3CCCC3)c2c1 | 2 | 102* | 5 | -2 | 11 | 4 | 107*
Cc1ccccc1S(=O)(=O)Cc1ccc(C(=O)NC2CC2)o1 | -5 | . | -6 | . | 5 | 4 | .
O=c1[nH]c(=S)[nH]c(O)c1N=Nc1ccc(-c2ccccc2)cc1[N+](=O)[O-] | 0 | 102* | . | 6 | 7 | . | 42
COC(=O)c1ccc(CN2CCCC(CCC(=O)NCc3ccc(C)o3)C2)cc1 (centres undefined) | -7 | -4 | -2 | 1 | -3 | 0 | .
CC(C)c1ccc(O)c(NC(=S)NC(=O)CCc2ccccc2)c1 | 2 | 106* | -1 | -5 | -6 | 0 | 110*
COc1cccc(-n2nnnc2S(C)(=O)=O)c1 | -54 | 113* | -8 | 10 | -3 | -11 | 115*
CCOc1ccc(NC(=O)c2ccccc2NC(=O)CN(C)CC(=O)Nc2ccc(C)cc2)cc1 | 4 | 107* | 5 | 0 | -7 | 1 | 53
CC(C)CC(NC(N)=O)C(=O)Nc1ccc(Oc2ccccc2)cc1 (centres undefined) | 0 | 9 | -2 | 0 | -6 | -1 | .
Cc1ccc2cc3cc(C(=O)N4CCN(C(=O)c5ccco5)CC4)sc3nc2c1 | -3 | 3 | -5 | 2 | 5 | 4 | .
O=C(NCc1ccccc1Cl)C1CCC(CNc2nc(=S)[nH]c3ccccc23)CC1 (centres undefined) | 13 | 98* | 4 | 11 | -10 | -2 | 16
O=c1cc(-c2ccccc2Cl)oc2cccc(O)c12 | 0 | 14 | 8 | -1 | 3 | 3 | .
C/C(=N\NC(N)=O)C1CC(Cc2ccccc2)C(=O)O1 (centres undefined) | -15 | . | 0 | . | -5 | 0 | .
CC(C)(C)NC(=O)COc1ccc(CNc2ncn[nH]2)cc1 | 2 | 15 | -1 | 2 | 1 | 1 | .
Cc1cc(OCC(=O)NCc2nc(-c3ccccc3)no2)c(C)cc1Br | -2 | 62 | -1 | -3 | 3 | -4 | .
Cc1cccc(NC(=O)c2c(C)nc3ccccn23)c1 | 2 | 21 | 0 | 6 | 1 | 3 | .
COc1ccc(OCCN2C(=O)c3ccccc3C2=O)c([N+](=O)[O-])c1 | 2 | . | 3 | . | 8 | 3 | .
CCCCCCn1c(SCC(C)C)nc2c1c(=O)[nH]c(=O)n2C | -8 | 37 | 5 | 1 | 1 | -1 | .
COc1cc(-n2nnnc2SCC(=O)N2CCN(c3ccc(F)cc3)CC2)c(OC)cc1Cl | 2 | 98* | . | 10 | 8 | . | 49
CC(C)COC(=O)/C(C#N)=C/c1c[nH]c2ccccc12 | 7 | 101* | 6 | 0 | 4 | 4 | -22
COCc1cc(C(C)=O)ccc1OCC(=O)Nc1ccc(NC(C)=O)cc1 | -15 | 11 | -3 | 6 | -3 | 0 | .
CCc1nnc(NC(=O)c2ccc(S(=O)(=O)N3CCN(Cc4ccccc4)CC3)cc2)s1 | 2 | 97* | -3 | -4 | -1 | -1 | 1
